Only some compounds are listed: those with a hit (about 4.1% of all), similar ones and a draw of the others.
KCNQ1 block: inhibitors of human KCNQ1 channel, primary screen, cell-based, thallium flux, high-throughput; Potassium voltage-gated channel subfamily KQT member 1 (Homo sapiens), P51787; CHO-K1 KCNQ1, FluxOR thallium flux fluorescence; hits give high values; B-score at 10 µM; actives 1.3% (n = 310,000); AID 2642, 2010;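 active means compounds whose thallium flux B-score, printed positive for inhibition, exceeds three library SD while starting fluorescence stays within three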;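 further: channel opened by potassium depolarization with thallium stimulus after 20 min compound exposure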
hERG protect: hERG rescue from dofetilide block, primary screen, cell-based, CHO-hERG, FluxOR thallium flux, dofetilide IC70. Voltage-gated inwardly rectifying potassium channel KCNH2 (Homo sapiens), Q12809. dofetilide IC70 present. activation (rescue from dofetilide block), less the hit threshold, % at 10 µM. actives 0.51% (n = 310,000). AID 1511, 2009;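 active means activation above the mean of controls blocked by dofetilide plus 5 SD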;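 further: thallium influx through hERG after potassium depolarization seen as dye fluorescence rise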
KCNQ1 pot: potentiators or activators of KCNQ1 channel, primary screen, cell-based, thallium flux, high-throughput. Potassium voltage-gated channel subfamily KQT member 1 (Homo sapiens), P51787. CHO-K1 KCNQ1, thallium flux FluxOR fluorescence; hits give high values. B-score at 10 µM. actives 0.35% (n = 310,000);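 active means fluorescence ratio B-score, a plate-corrected score, at least three library SD, with initial intensity B-score within 5 SD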
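Schedule – 37 °C overnight plating, 90-min dark dye load, 20-min compound pretreatment · System – stable KCNQ1 CHO-K1 line · Probe or stimulus – thallium- and potassium-containing depolarizing buffer · Measured by – kinetic FluxOR fluorescence, 10 s baseline plus 110 s post-stimulus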
Cl transport mod: KCC2 cotransporter modulators, thallium flux, primary screen, cell-based, HEK293 KCC2, FluoZin-2 fluorescence, MLSMR; actives 2.2% (n = 190,000); KCC2 cells, thallium flux FluoZin-2 fluorescence; AID 1456, 2008; B-score of Tl+ flux slope (higher = more flux/activation; lower = inhibition) at 10 µM; Solute carrier family 12 member 5 (Homo sapiens), Q9H2X9;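 active means thallium flux slope and its plate-corrected score both differing from the plate sample mean at a set confidence after two filtering rounds, in either direction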;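 further: slope of fluorescence scaled to starting intensity during 10 to 20 s after thallium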
KCNK3 inh: human KCNK3 channel inhibitors, primary screen, CHO cells, FluxOR thallium flux, B-score; FluxOR fluorescence; hits give low values; B-score at 10 µM; actives 0.84% (n = 340,000);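 active means B-score under library mean minus 4 SD, starting fluorescence ratio at most library mean plus 5 SD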;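 further: more negative B-score means stronger inhibition of thallium flux through KCNK3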
KCNK9 inh: KCNK9 potassium channel inhibitors, primary screen, HEK293 cells, thallium flux; actives 1.2% (n = 310,000); AID 488922, 2010; FluxOR thallium flux fluorescence; hits give low values; Potassium channel subfamily K member 9 (Homo sapiens), Q9NPC2; B-score at 10 µM;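 active means ratio B-score over 3 SD below the library mean, with starting fluorescence within 5 SD of its mean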;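 further: negative B-score means less thallium flux so channel inhibition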
Target sequence (Q9NPC2 whole entry, looked up): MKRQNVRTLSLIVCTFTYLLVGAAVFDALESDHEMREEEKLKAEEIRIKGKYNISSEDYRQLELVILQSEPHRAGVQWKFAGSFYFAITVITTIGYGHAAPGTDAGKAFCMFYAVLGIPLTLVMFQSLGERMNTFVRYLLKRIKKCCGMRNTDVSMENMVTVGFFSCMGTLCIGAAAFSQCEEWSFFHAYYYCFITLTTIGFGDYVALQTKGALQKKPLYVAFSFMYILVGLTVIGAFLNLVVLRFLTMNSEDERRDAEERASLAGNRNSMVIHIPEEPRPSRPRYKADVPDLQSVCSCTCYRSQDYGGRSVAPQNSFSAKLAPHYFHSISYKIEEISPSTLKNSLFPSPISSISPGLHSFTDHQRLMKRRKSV
Numbers stand for hits; n = inactive; x = no result given.

SMILES	KCNQ1 block	hERG protect	KCNQ1 pot	Cl transport mod	KCNK3 inh	KCNK9 inh
O=C(NC(=S)Nc1ccccc1)c1csnn1	n	63	116	43	n	n
CCCOP(=O)(c1ccccc1)c1ccccc1	n	n	n	n	n	n
CC(C)Cc1ccc(C(C)C(=O)Nc2ccc(O)cc2)cc1 (centres undefined)	n	n	10	n	n	n
CN(Cc1cnccn1)Cc1nc(Cc2ccccc2F)no1	n	28	n	x	n	n
C=CCn1c(=O)c(CCC(=O)Nc2ccc(N3CCOCC3)cc2)nc2cc(C(F)(F)F)ccc21	n	n	n	x	n	n
Cn1c(=O)c(C(=S)NC(=O)C2CC2)c(N)n(Cc2ccccc2)c1=O	n	n	n	10.5	x	n
CC(=O)c1ccc(N2C(=O)C3C(C2=O)C(C(=O)c2ccc(Cl)cc2)N2CCCC32)cc1 (centres undefined)	8	n	n	n	x	n
CCN(CC)CC(=O)Nc1sc(C)c(C)c1C(=O)c1ccc(C)cc1	6	n	n	n	n	n
COc1ccc(S(=O)(=O)N2CCC(C(=O)Nc3ccccc3N3CCCCC3)CC2)cc1OC	n	n	n	x	n	n
Cn1nnnc1SCC(=O)N1c2ccccc2Sc2ccc(Cl)cc21	x	x	x	x	-10	x
Fc1ccccc1CNCCC(Cc1ccccc1)c1ccc2c(c1)OCO2 (centres undefined)	n	n	n	n	n	n
N#CCCN(C(=O)COC(=O)c1cc(=O)[nH]c2ccccc12)c1ccccc1	x	x	x	x	n	x
CC(=O)c1cccc(OCC(=O)N(Cc2ccco2)c2c(N)n(Cc3ccccc3)c(=O)[nH]c2=O)c1	x	x	x	x	n	x
CCOc1cccc(C(=O)Nc2ccc3[nH]ncc3c2)c1	n	4.9	n	x	n	n
CCOC(=O)C(Oc1ccc2c(-c3ccccc3)cc(=O)oc2c1C)c1ccccc1 (centres undefined)	n	n	n	n	n	n
Cc1ccc(NC(=O)CSC(N)=O)cc1Cl	n	n	n	-3.54	n	-13.5
COc1ccc(Cc2nc3ccc(C(=O)NC(C)c4cn(C)nc4C)cc3o2)cc1 (centres undefined)	n	n	n	x	n	n
CN(Cc1ccc(F)cc1)C(=O)c1cccc(S(=O)(=O)N2CCN(Cc3ccccc3)CC2)c1	n	n	n	x	n	n
Nc1nc(N(Cc2ccccc2)Cc2ccccc2)nc(C(F)(F)F)n1	x	x	x	x	n	x
O=C(/C=C/c1ccc(OC(F)F)cc1)Nc1cccc(S(=O)(=O)NC2=NCCCCC2)c1	n	n	n	x	n	n
Cc1nnc(NC(=O)c2sc3nc(-c4cccs4)cc(C(F)(F)F)c3c2N)s1	6	n	n	n	n	n
O=C(Nc1nnc(-c2ccc(F)cc2)o1)c1cc(Cl)sc1Cl	n	10	23	54	n	n
COc1cc(/C=C/CNC[C@H]2O[C@@H](n3ccc(=O)[nH]c3=O)[C@H](O)[C@@H]2O)ccc1O	x	x	x	x	n	x
CC1=NN(c2ccccc2)C(=O)/C1=C/c1c(O)n(-c2ccc(F)c(Cl)c2)[nH]c1=O	n	n	12	-8.28	x	n
CC(C)Oc1ccc(C(CC(=O)NCc2ccco2)c2ccccc2)cc1 (centres undefined)	n	n	n	n	n	-7.18
SMILES	KCNQ1 block	hERG protect	KCNQ1 pot	Cl transport mod	KCNK3 inh	KCNK9 inh
N#C/C(=C\c1ccccc1[N+](=O)[O-])C(=O)NCc1ccccc1	6	n	n	n	n	n
COc1ccc(C(=O)CCC(=O)N2CCN(c3ccccc3)CC2)cc1	n	n	n	x	n	n
Cc1ccc(CSCCNC(=O)CCSc2ccccc2)cc1	n	n	n	x	n	n
CC1(C)Cc2c(cnn2-c2cccc(F)c2)C(NC(=O)CN2CCCC2=O)C1 (centres undefined)	n	n	n	x	n	n
NC(=O)COC(=O)c1c2c(nc3ccccc13)CCCC2	n	n	n	n	n	n
CC1CCCC(C)N1C(=O)CSc1ncccn1 (centres undefined)	n	n	n	x	n	n
CCc1nc(Nc2ccc3c(c2)OCCO3)c2oc3ccccc3c2n1	n	n	n	n	n	-7.57
COCCNc1c2c(nc3c(-c4ccccc4)c(C)nn13)CCC2	n	n	n	n	n	n
CCOC(=O)Cn1c(S(=O)(=O)Cc2ccc(Cl)cc2)nc(-c2ccccc2)c1-c1ccccc1	n	n	n	n	n	-6.8
Cc1ccccc1NC(=O)C(c1ccccc1)C1CCCC1 (centres undefined)	n	n	n	n	n	n
Cc1ccccc1-c1nnn(Cc2cccc(S(=O)(=O)N3CCOCC3)c2)n1	x	x	x	x	-9	x
CCOc1ccc(OCC)c(NC(=O)CCCN2C(=O)c3cccnc3C2=O)c1	n	7.5	n	n	n	n
O=C(CNC(=O)c1ccccc1F)NCC(c1cccs1)N1CCOCC1 (centres undefined)	x	x	x	x	n	x
COc1ccc2oc(C(=O)NCC(c3ccco3)N(C)C)c(C)c2c1 (centres undefined)	n	n	n	x	n	n
O=C(CN1CCN(CC(=O)Nc2ccccn2)CC1)Nc1ccccn1	n	n	n	-4.3	n	n
COc1ccc(N(C)S(=O)(=O)c2cccc(C(=O)NCc3ccc(C)cc3)c2)cc1	x	x	x	x	n	x
O=C(CCSc1ccccc1)NNC(=O)c1ccccc1F	n	n	n	x	n	n
CCOC(=O)C1=C(CSc2nc3c(cc2C#N)CCC3)OC(N)=C(C#N)C1c1ccccc1 (centres undefined)	n	n	n	n	n	-6.73
CCNc1oc(/C=C/c2ccc(OCC)cc2)nc1C#N	n	n	n	x	n	n
COC(=O)CNC(=O)C1CCN(S(=O)(=O)c2cnc[nH]2)CC1	n	n	n	x	n	n
COc1ccc(C)cc1Nc1n[n+](-c2ccccc2)c(-c2cc(OC)c(OC)cc2Br)s1	7	n	n	x	n	n
N#C/C(=C(/O)CCl)c1nc2c(s1)CCc1ccccc1-2	6	n	n	x	n	n
OC(c1ccccc1)(C1CCCCC1)C(CN1CCOCC1)c1ccccc1 (centres undefined)	6	n	n	x	n	n
